How the values were obtained:
[1] = target: 11-beta-hydroxysteroid dehydrogenase 1 (Homo sapiens, UniProt P28845); test: Inhibition of human 11beta-HSD1 overexpressed in microsomal fraction of HEK293 cells assessed as formation of [3H]-cortisol from [3H]-cortisone by scintillation proximity assay in presence of NADPH; format: cell-based
Procedure, shortened: (§1)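 Full-length human or murine 11β-HSD1 cDNA cloned into pcDNA3 and stably transfected into HEK-293 cells, selected with G418 (700 μg/mL). Microsomal fraction used as enzyme source. Microsomes incubated with NADPH, [3H]cortisone and compound. [3H]cortisol product captured by monoclonal antibody on protein A-coated SPA beads and read by scintillation proximity. IC50 reported.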

[2] = target: T1, 11-beta-hydroxysteroid dehydrogenase type 2 (Mus musculus, UniProt P51661); test: Inhibition of mouse 11beta-HSD2 overexpressed in microsomal fraction of HEK293 cells using [3H]-cortisol as substrate by scintillation proximity assay in presence of NAD+
T1 sequence (P51661 whole entry): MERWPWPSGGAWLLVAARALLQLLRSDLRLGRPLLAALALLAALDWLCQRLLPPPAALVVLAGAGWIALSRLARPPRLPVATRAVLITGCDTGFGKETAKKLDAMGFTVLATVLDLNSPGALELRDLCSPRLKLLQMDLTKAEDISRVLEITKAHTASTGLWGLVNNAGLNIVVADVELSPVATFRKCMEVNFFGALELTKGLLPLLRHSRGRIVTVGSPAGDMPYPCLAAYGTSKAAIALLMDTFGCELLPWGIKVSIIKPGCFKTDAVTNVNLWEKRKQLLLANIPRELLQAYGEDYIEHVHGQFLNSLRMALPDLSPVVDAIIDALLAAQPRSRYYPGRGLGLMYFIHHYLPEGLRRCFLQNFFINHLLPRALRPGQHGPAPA
Procedure, shortened: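 Enzyme was murine 11β-HSD2 full-length cDNA in pcDNA3, stably expressed in HEK-293 cells selected with G418 (700 μg/mL). Microsomes from these cells were incubated with [3H]cortisol, NAD+ and compound. Activity was read by scintillation proximity assay and IC50 reported.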

[3] = target: 11-beta-hydroxysteroid dehydrogenase 1 (Mus musculus, UniProt P50172); test: Inhibition of mouse 11beta-HSD1 overexpressed in microsomal fraction of HEK293 cells assessed as formation of [3H]-cortisol from [3H]-cortisone by scintillation proximity assay in presence of NADPH; format: cell-based; procedure, shortened: as §1
11-beta-hydroxysteroid dehydrogenase 1 (Mus musculus, UniProt P50172), sequence (P50172 whole entry): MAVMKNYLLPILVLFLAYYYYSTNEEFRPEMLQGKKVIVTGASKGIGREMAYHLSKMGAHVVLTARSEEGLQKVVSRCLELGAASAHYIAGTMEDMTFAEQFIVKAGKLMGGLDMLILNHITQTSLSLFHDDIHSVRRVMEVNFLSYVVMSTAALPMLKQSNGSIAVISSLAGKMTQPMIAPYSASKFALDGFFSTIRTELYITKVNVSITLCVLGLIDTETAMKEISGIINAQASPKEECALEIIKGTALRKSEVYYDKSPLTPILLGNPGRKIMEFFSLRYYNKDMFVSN

[4] = target: T2, 11-beta-hydroxysteroid dehydrogenase type 2 (Homo sapiens, UniProt P80365); test: Inhibition of human 11beta-HSD2 overexpressed in microsomal fraction of HEK293 cells using [3H]-cortisol as substrate by scintillation proximity assay in presence of NAD+
T2 sequence (P80365 whole entry): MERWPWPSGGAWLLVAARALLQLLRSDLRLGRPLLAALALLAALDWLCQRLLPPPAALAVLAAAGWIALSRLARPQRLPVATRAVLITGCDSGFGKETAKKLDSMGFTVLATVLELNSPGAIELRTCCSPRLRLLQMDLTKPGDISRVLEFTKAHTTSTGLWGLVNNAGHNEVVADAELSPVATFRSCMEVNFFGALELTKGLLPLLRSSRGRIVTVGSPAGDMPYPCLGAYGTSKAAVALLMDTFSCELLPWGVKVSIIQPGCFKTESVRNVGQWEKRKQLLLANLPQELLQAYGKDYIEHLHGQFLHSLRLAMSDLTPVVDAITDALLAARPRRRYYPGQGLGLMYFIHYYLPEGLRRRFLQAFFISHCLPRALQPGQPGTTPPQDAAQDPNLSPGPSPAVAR

11-beta-hydroxysteroid dehydrogenase 1 (Homo sapiens, UniProt P28845), sequence (P28845 whole entry): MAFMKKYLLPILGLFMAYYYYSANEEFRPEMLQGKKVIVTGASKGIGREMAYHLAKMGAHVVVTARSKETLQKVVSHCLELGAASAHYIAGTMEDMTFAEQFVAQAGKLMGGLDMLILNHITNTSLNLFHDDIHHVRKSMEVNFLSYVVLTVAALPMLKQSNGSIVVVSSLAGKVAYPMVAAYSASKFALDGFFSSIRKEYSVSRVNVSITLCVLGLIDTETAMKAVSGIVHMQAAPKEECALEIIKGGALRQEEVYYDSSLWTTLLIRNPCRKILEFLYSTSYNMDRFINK

SMILES | IC50 [1] [µM] | IC50 [2] [µM] | IC50 [3] [µM] | IC50 [4] [µM]
CO[C@@H]1CC(=O)[C@]2(C)[C@@H]1[C@H](O)C[C@@H]1[C@@]3(C)CC[C@H](O)C(C)(C)[C@@H]3CC[C@]12C | 0.194 | 292 | 2.8 | –
CC(=O)O[C@@H]1C[C@@H]2[C@@]3(C)CC[C@H](O)C(C)(C)[C@@H]3CC[C@@]2(C)[C@]2(C)C(=O)C[C@@H](O)[C@@H]12 | 0.0755 | > 1000 | 4.7 | –

Next, values leading:

IC50 [1] [µM] | IC50 [2] [µM] | IC50 [3] [µM] | IC50 [4] [µM] | SMILES
0.0153 | 155 | 3.3 | – | CO[C@@H]1CC(=O)[C@]2(C)[C@@H]1[C@H](OC(C)=O)C[C@@H]1[C@@]3(C)CC[C@H](O)C(C)(C)[C@@H]3CC[C@]12C
0.0341 | 217 | 7.2 | – | CC(=O)O[C@@H]1C[C@@H]2[C@@]3(C)CC[C@H](O)C(C)(C)[C@@H]3CC[C@@]2(C)[C@]2(C)C(=O)C=C[C@@H]12
0.395 | > 1000 | 2.9 | 284 | CC1(C)[C@@H](O)CC[C@]2(C)[C@H]3C[C@@H](O)[C@@H]4C=CC(=O)[C@@]4(C)[C@]3(C)CC[C@@H]12

Source: ChEMBL document CHEMBL3421600, “Hupehenols A-E, selective 11β-hydroxysteroid dehydrogenase type 1 (11β-HSD1) inhibitors from Viburnum hupehense” (J Nat Prod, 2015)
